Source: ChEMBL document CHEMBL4014276, “Diphenylurea derivatives for combating methicillin- and vancomycin-resistant Staphylococcus aureus” (Eur J Med Chem, 2017)
Converted amounts (≈) assume the structure as drawn. The source made the active and inactive calls. The rule behind the calls is not given here.

How the values were obtained:
Staphylococcus aureus [1] = assay: Bactericidal activity against Staphylococcus aureus RN4220 NRS107 clinical isolate after 18 hrs by broth microdilution method; type: functional; details: RN4220 NRS107, 18 h
How it was run: (§1)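 From MIC wells without visible growth, 5 uL spotted onto Tryptic soy agar, incubated 37 °C for at least 18 h; MBC taken as lowest concentration giving 99.9% growth inhibition.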

Staphylococcus aureus [2] = assay: Antibacterial activity against methicillin-resistant Staphylococcus aureus USA400 NRS123 clinical isolate after 20 hrs by broth microdilution method; type: functional; details: USA400 NRS123, 20 h
How it was run: (§2)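 CLSI broth microdilution in cation-adjusted Mueller Hinton broth; compounds serially diluted, triplicate samples; 37 °C, 20 h. MIC read visually as lowest concentration with no visible growth; mean of triplicate determinations reported.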

Staphylococcus aureus [3] = assay: Antibacterial activity against methicillin-resistant Staphylococcus aureus USA100 NRS382 clinical isolate after 20 hrs by broth microdilution method; type: functional; details: USA100 NRS382, 20 h; how it was run: as §2
Staphylococcus aureus [4] = assay: Bactericidal activity against methicillin-resistant Staphylococcus aureus USA100 NRS382 clinical isolate after 18 hrs by broth microdilution method; type: functional; details: USA100 NRS382, 18 h; how it was run: as §1
Staphylococcus aureus [5] = assay: Antibacterial activity against methicillin-resistant Staphylococcus aureus USA200 NRS383 clinical isolate after 20 hrs by broth microdilution method; type: functional; details: USA200 NRS383, 20 h; how it was run: as §2
Staphylococcus aureus [6] = assay: Antibacterial activity against methicillin-resistant Staphylococcus aureus USA300 NRS384 clinical isolate after 20 hrs by broth microdilution method; type: functional; details: USA300 NRS384, 20 h; how it was run: as §2
Staphylococcus aureus [7] = assay: Antibacterial activity against vancomycin-resistant Staphylococcus aureus VRSA4 after 20 hrs by broth microdilution method; type: functional; details: VRSA4, 20 h; how it was run: as §2
Staphylococcus aureus [8] = assay: Bactericidal activity against vancomycin-resistant Staphylococcus aureus VRSA4 after 18 hrs by broth microdilution method; type: functional; details: VRSA4, 18 h; how it was run: as §1
Staphylococcus aureus [9] = assay: Antibacterial activity against vancomycin-resistant Staphylococcus aureus VRSA10 after 20 hrs by broth microdilution method; type: functional; details: VRSA10, 20 h; how it was run: as §2
Staphylococcus aureus [10] = assay: Bactericidal activity against vancomycin-resistant Staphylococcus aureus VRSA10 after 18 hrs by broth microdilution method; type: functional; details: VRSA10, 18 h; how it was run: as §1
[11] = Intrinsic clearance in human liver microsomes in presence of NADPH by LC-MS/MS method; type: ADME, microsome; details: read-out: CLH
[12] = Half life in human liver microsomes in presence of NADPH by LC-MS/MS method; type: ADME, microsome
[13] = Half life in human liver microsomes in absence of NADPH by LC-MS/MS method; type: ADME, microsome
HaCaT = assay: Cytotoxicity against human HaCaT cells up to 64 ug/ml after 2 hrs by MTS assay; type: cell-based
How it was run: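 Keratinocytes grown in DMEM with 10% FBS at 37 °C, 5% CO2; exposed in triplicate to 8, 16, 32 and 64 µg/mL for 2 h. DMSO-matched controls. MTS added for 4 h, absorbance at 490 nm. Viability expressed as % of DMSO-treated cells (mean of triplicate ± SD); one-way ANOVA with Dunnett's test, P < 0.05.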

J774 = assay: Cytotoxicity against mouse J774 cells up to 16 ug/ml after 24 hrs by MTS assay; type: cell-based; details: j774, 24 h
How it was run: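 Murine macrophages cultured in DMEM plus 10% FBS, 37 °C, 5% CO2; compounds at 8, 16, 32, 64 µg/mL in triplicate for 24 h against DMSO-matched controls. MTS reagent 4 h, read at OD490. Viability as % of DMSO control (triplicate mean ± SD); one-way ANOVA, Dunnett's post hoc, P < 0.05.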

Staphylococcus aureus [14] = assay: Bactericidal activity against methicillin-resistant Staphylococcus aureus USA400 infected in mouse J774 cells assessed as reduction in colony forming units at 16 ug/ml after 4 hrs by time kill assay relative to control; type: functional; parameters: scale not given: the % may be the effect or the level left
How it was run: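 J774 murine macrophages in DMEM/10% FBS infected with MRSA USA400 at MOI ~100:1 for 1 h, extracellular bacteria killed with gentamicin 50 µg/mL; treated at 16 µg/mL in triplicate; after 4, 8 or 24 h cells washed, lysed with 0.1% Triton X-100, plated for CFU; percent reduction versus untreated, t-test.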

Staphylococcus aureus [15] = assay: Bactericidal activity against methicillin-resistant Staphylococcus aureus USA400 NRS123 clinical isolate assessed as disruption of bacterial membrane by measuring leakage of 260 nM absorbing material at 5 times MIC after 30 mins by spectrophotometric method; type: functional
Staphylococcus aureus [16] = assay: Bactericidal activity against methicillin-resistant Staphylococcus aureus USA400 NRS123 clinical isolate assessed as disruption of bacterial membrane by measuring leakage of 280 nM absorbing material at 5 times MIC after 30 mins by spectrophotometric method; type: functional
Staphylococcus aureus [17] = assay: Antibacterial activity against methicillin-resistant Staphylococcus aureus USA400 infected in Caenorhabditis elegans AU37 harboring (sek-1(km4);glp-4(bn2)I) mutant assessed as reduction in colony forming units at 10 ug/ml after 20 hrs by microscopic method relative to control; type: functional; parameters: scale not given: the % may be the effect or the level left
How it was run: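 C. elegans AU37 L4/adult worms infected on MRSA USA400 lawn 6 h, washed in M9; 15-25 worms per well treated with 10 µg/mL in triplicate for 20 h, PBS negative control; worms lysed with silicon carbide, plated on TSA with 5 µg/mL nalidixic acid, 37 °C 18 h; CFU per worm, Student's t-test with Holm-Sidak correction.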

[18] = Apparent permeability across apical to basolateral side in human Caco2 cells at 10 uM after 2 hrs by LC-MS/MS method; type: ADME, cell-based; details: Caco-2
[19] = Efflux ratio of apparent permeability across basolateral to apical over apical to basolateral side in human Caco2 cells at 10 uM after 2 hrs by LC-MS/MS method; type: ADME, cell-based; details: Caco-2
[20] = Cmax in naive Sprague-Dawley rat at 50 mg/kg ,po administered via gavage by LC-MS/MS method; type: ADME, organism-based; parameters: dose 50 mg/kg, route oral; details: in vivo
How it was run: (§3)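 Male naïve rats, three animals; single oral gavage dose in 5% ethanol, 45% PEG 400, 50% water. Blood drawn into EDTA-K2 tubes over 24 h post dose; plasma protein-precipitated with acetonitrile, parent quantified by LC/MS/MS.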

[21] = Tmax in naive Sprague-Dawley rat at 50 mg/kg ,po administered via gavage by LC-MS/MS method; type: ADME, organism-based; details: in vivo; how it was run: as §3
[22] = Half life in naive Sprague-Dawley rat at 50 mg/kg ,po administered via gavage by LC-MS/MS method; type: ADME, organism-based; details: in vivo; how it was run: as §3
[23] = Mean residence time in naive Sprague-Dawley rat at 50 mg/kg ,po administered via gavage by LC-MS/MS method; type: ADME, organism-based; details: in vivo; how it was run: as §3
Staphylococcus aureus [24] = assay: Antibacterial activity against methicillin-resistant Staphylococcus aureus USA200 NRS383 clinical isolate preincubated followed by bacterial subculturing for 2 weeks; type: functional
Staphylococcus aureus [25] = assay: Antibacterial activity against methicillin-resistant Staphylococcus aureus USA300 NRS384 clinical isolate preincubated followed by bacterial subculturing for 2 weeks; type: functional
[26] = Terminal elimination rate constant in naive Sprague-Dawley rat at 50 mg/kg ,po administered via gavage by LC-MS/MS method; type: ADME, organism-based; details: in vivo, read-out: LZ (converted); how it was run: as §3
Staphylococcus aureus [27] = assay: Bactericidal activity against methicillin-resistant Staphylococcus aureus USA400 infected in mouse J774 cells assessed as reduction in colony forming units at 16 ug/ml after 8 hrs by time kill assay relative to control; parameters: scale not given: the % may be the effect or the level left

SMILES: C/C(=N\NC(=N)N)c1ccc(NC(=O)Nc2ccc(OC3CCCCCC3)cc2)cc1
- MBC (Staphylococcus aureus [1]): 4 µg/mL (≈ 9.47 µM)
- MIC (Staphylococcus aureus [2]): 4 µg/mL (≈ 9.47 µM)
- MIC (Staphylococcus aureus [3]): 2 µg/mL (≈ 4.73 µM)
- MBC (Staphylococcus aureus [4]): 4 µg/mL (≈ 9.47 µM)
- MIC (Staphylococcus aureus [5]): 2 µg/mL (≈ 4.73 µM)
- MIC (Staphylococcus aureus [6]): 2 µg/mL (≈ 4.73 µM)
- MIC (Staphylococcus aureus [7]): 2 µg/mL (≈ 4.73 µM)
- MBC (Staphylococcus aureus [8]): 4 µg/mL (≈ 9.47 µM)
- MIC (Staphylococcus aureus [9]): 8 µg/mL (≈ 18.9 µM)
- MBC (Staphylococcus aureus [10]): 8 µg/mL (≈ 18.9 µM)
- microsomal CLint [11]: 33.9 µL/min/mg
- half-life [12]: 1.14 h
- half-life [13]: 0.897 h
- Activity (HaCaT): Non-Toxic
- Activity (J774): Non-Toxic
- Activity (Staphylococcus aureus [14]): 5%
- Activity (Staphylococcus aureus [15]): inactive
- Activity (Staphylococcus aureus [16]): inactive
- Activity (Staphylococcus aureus [17]): >50%
- Papp A→B at 2 h, 10 µM [18]: 0.039 ×10⁻⁶ cm/s
- efflux ratio at 2 h, 10 µM [19]: > 1000
- Cmax [20]: 16.3 ng/mL
- Tmax [21]: 9.33 h
- half-life [22]: 16 h
- MRT [23]: 28.4 h
- Activity (Staphylococcus aureus [24]): Active
- Activity (Staphylococcus aureus [25]): Active
- k el [26]: 1.25e-05 s⁻¹
- Activity (Staphylococcus aureus [27]): 35.7%
